Shown are actives, neighbours in structure and some others; about 4.1% of the full set was active somewhere.
AHR activator – activates the human aryl hydrocarbon receptor. AHR-responsive luciferase reporter cells, luminescence. activation, % at 5 µM. AID 2796. 320,000 compounds, 2.5% hits; in the data active means activation above about 47%
SMARCA2 act – SMARCA2 function activation, primary screen | MG213 cells, MMTV-luciferase reporter, dexamethasone, overnight | activation, % at 9.1 µM | 370,000 compounds, 1% hits; in the data active means activation above about 7.8%
Efflux pump inh – antifungal efflux pump inhibition, Nile Red retention. S. cerevisiae Candida pump triplex. inhibition, % at 10 µM. 330,000 compounds, 0.44% hits. AID 485275;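 active means plate passing quality check with inhibition over a set limit, or well fluorescence over plate mean plus 4 SD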;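 further: Nile Red retained in pooled yeast measured as flow cytometry median fluorescence; higher means more Nile Red kept so more efflux inhibition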
H9c2 TAG inh – inhibitors of triacylglycerol accumulation; H9c2 cells, Nile Red lipid (TAG) fluorescence; cells loaded with 200 µM oleic acid; inhibition, % at 12.5 µM; 230,000 compounds, 0.66% hits;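 active means pattern-corrected inhibition of lipid staining of at least 50% with the nuclear-stain viability signal not falling by more than 50%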
TbMetRS inhib – blocks T. brucei methionyl-tRNA synthetase activity | AID 624268 | 360,000 compounds, 0.4% hits | inhibition, % at 11.9 µM | purified T. brucei MetRS, ATP depletion, Kinase-Glo luminescence;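 active means inhibition above a per-plate cutoff of the control wells' mean inhibition plus 3 SD, cut at about 5.5% in these data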
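Material: parasite MetRS enzyme / Replication: singlicate, one well per compound / Signal: luminescence of leftover ATP / Schedule: 2 h aminoacylation at 25 °C after 15 min preincubation / Medium: HEPES-MgCl2-KCl buffer plus DTT, spermine, BSA, pyrophosphatase / Doses: 11.9 µM single point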
AHR act cf – human AHR activation, confirmation | shares compounds with AHR activator | activation, % at 9 µM | human cells, AHR-responsive luciferase reporter, luminescence | 2,300 compounds, 87% hits | AID 2845; in the data active means activation above about 49%;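 further: HepG2 hepatoma cells carrying a DRE-driven firefly luciferase reporter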
PXR act counter – counter-screen for AHR activators: human PXR activators | AID 434939 | activation, % at 11.6 µM | 2,300 compounds, 88% hits | shares compounds with AHR activator | cell-based PXR reporter, luciferase luminescence; in the data active means activation above about 11%;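 further: human hepatoma DPX-2 cells expressing full-length human PXR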
Target sequence (O75469 whole entry, looked up): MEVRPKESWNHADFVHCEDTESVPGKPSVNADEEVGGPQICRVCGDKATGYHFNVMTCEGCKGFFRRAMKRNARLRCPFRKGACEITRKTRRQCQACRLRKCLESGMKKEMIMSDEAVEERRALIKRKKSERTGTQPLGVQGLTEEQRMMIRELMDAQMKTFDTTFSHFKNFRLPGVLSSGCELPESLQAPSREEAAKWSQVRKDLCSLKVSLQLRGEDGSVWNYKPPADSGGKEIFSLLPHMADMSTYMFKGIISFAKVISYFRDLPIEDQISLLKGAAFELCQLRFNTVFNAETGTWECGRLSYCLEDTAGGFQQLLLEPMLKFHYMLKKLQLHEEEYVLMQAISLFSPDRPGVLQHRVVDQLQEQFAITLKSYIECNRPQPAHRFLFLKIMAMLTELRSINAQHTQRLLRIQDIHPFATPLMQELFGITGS
Of the large screens only hits and unclear results are named; the others gave an inactive call (follow-up assays come after a bar, where shown).

CCC(C)Sc1nc2c([nH]c3ccccc32)c(=O)n1C (stereo unspecified)	AHR activator 87 | AHR act cf 88 | PXR act counter 52
COc1ccc(CN2C(=O)CN(S(C)(=O)=O)CC2(C)c2nnnn2C2CCCCC2)cc1 (stereo unspecified)	none (no result: AHR activator, Efflux pump inh, H9c2 TAG inh, TbMetRS inhib)
CC(C)C(=O)NC(=S)Nc1sc2c(c1C(N)=O)CCCC2	AHR activator 90 (no result: H9c2 TAG inh) | AHR act cf 97 | PXR act counter 16
CCOC(=O)c1oc2ccccc2c1NC(=O)COC	AHR activator 88.8 (no result: H9c2 TAG inh) | AHR act cf 104.3 | PXR act counter 14.9
Cc1cc(NC(=O)CCc2c[nH]c3ccccc23)ccc1Nc1cccnc1	none (no result: AHR activator, Efflux pump inh, H9c2 TAG inh, TbMetRS inhib)
CCCS(=O)(=O)NC(=O)C1(C)CCCN(C(=O)c2cccc3ccccc23)C1 (stereo unspecified)	none (no result: AHR activator, Efflux pump inh)
COc1ccc(C)c2sc(N(CCN(C)C)C(=O)/C=C/c3cccs3)nc12	none (no result: H9c2 TAG inh)
Cc1ccc(NC(=O)/C(C#N)=C/c2ccsc2)c(C)c1	none (no result: H9c2 TAG inh)
Cc1cc(/C=C(\C#N)C(=O)NC2CCCCCC2)c(C)[nH]1	none
COc1ccc(/C=C2\SC(=N)N(c3nccs3)C2=O)cc1OC	AHR activator 85 | AHR act cf 53 | PXR act counter 17
Cn1c(=O)n(CCc2ccccc2)c2ccccc21	AHR activator 125.0 | AHR act cf 111.1 | PXR act counter 40.1
Cn1cccc1/C=N/n1c(-c2ccc(Cl)cc2)n[nH]c1=S	AHR activator 89 | AHR act cf 81 | PXR act counter 25
CCCOc1ccc(-c2c(C(=O)N/N=C(\C)c3cccnc3)nnn2-c2nonc2N)cc1	AHR activator 55.9 (no result: H9c2 TAG inh)
c1ccc(C2=Nc3c(ccc4ccccc34)C(c3ccncc3)=NN2)cc1	AHR activator 80.2 | AHR act cf 109.9 | PXR act counter 46.1
Cc1ccsc1C1NC(=O)c2c(sc3c2CCN(C)C3)N1 (stereo unspecified)	AHR activator 92 | AHR act cf 54 | PXR act counter 17
COCCCNC(=O)c1ccc(Cn2c(=O)c3ccccc3n(Cc3ccc(Br)cc3)c2=O)cc1	none (no result: AHR activator, Efflux pump inh, H9c2 TAG inh, TbMetRS inhib)
O=c1[nH]c(-c2cccnc2)nc2ccccc12	none
Cc1ccccc1C(=O)O/N=C(\N)c1ccc([N+](=O)[O-])cc1	none (no result: H9c2 TAG inh)
Brc1cccc(-c2n[nH]c(-c3ccccc3)n2)c1	AHR activator 117 | AHR act cf 128 | PXR act counter 15
CCCN(CCC)S(=O)(=O)c1cccc(C(=O)Nc2ccc3c(c2)OCO3)c1	none (no result: H9c2 TAG inh)
O=C(Nc1c(-c2ccc(C(F)(F)F)cc2)nc2ncccn12)c1ccc(F)cc1	none (no result: AHR activator, Efflux pump inh, H9c2 TAG inh, TbMetRS inhib)
CCCCOCCCNC(=O)C[C@H]1C[C@@]2(C(=O)OC)C(=C[C@H](COCc3ccccc3)O[C@@H]2C)N(CCc2ccc(OC)c(OC)c2)C1=O	none (no result: AHR activator, Efflux pump inh, H9c2 TAG inh, TbMetRS inhib)
Cc1ccccc1NC(=O)/C(C#N)=C\c1ccsc1	AHR activator 83.6 (no result: H9c2 TAG inh) | AHR act cf 49.6 | PXR act counter 62.3
CCN1/C(=C2/SC(=S)NC2=O)Sc2ccccc21	none
Nc1[nH]c(C(=O)c2ccccc2)c(-c2cc(F)ccc2Br)c1C(=O)NCCc1c[nH]c2ccccc12	none (no result: AHR activator, Efflux pump inh, H9c2 TAG inh, TbMetRS inhib)
O=C(Cc1ccccc1)NC1CCCCN(Cc2cccc(Cl)c2)C1=O (stereo unspecified)	none (no result: AHR activator, Efflux pump inh, H9c2 TAG inh, TbMetRS inhib)
CN(C)CC(=O)N[C@H]1C[C@@H]2O[C@@H](CO)CC[C@@H]2O[C@@H]1CCc1ccc(-c2ccc(F)cc2)cc1	none (no result: AHR activator, Efflux pump inh, H9c2 TAG inh, TbMetRS inhib)
Cc1ccccc1-n1ccnc1SCC(=O)NC1CCCC1	none (no result: H9c2 TAG inh)
Cc1cc(C)c(O)c(-c2cc(C(=O)Nc3cccnc3)[nH]n2)c1	none
COC(=O)c1ccc(N=CC2=C(O)CC(c3ccccc3)CC2=O)cc1 (stereo unspecified)	none
OCCC#Cc1c(-c2ccsc2)sc2ccccc12	AHR activator 86 | AHR act cf 62 | PXR act counter 13
CCN(CC)c1ccc(Nc2nc(-c3cccnc3)cs2)cc1	none (no result: H9c2 TAG inh)
NC(=O)c1c(NC(=O)c2ccncc2)sc2c1CCCC2	none
Cc1cc(C)nc(Nc2ncc(O)n2-c2ccccc2)n1	AHR activator 90.0 (no result: H9c2 TAG inh) | AHR act cf 61.1
COc1ccc(S(=O)(=O)Nc2c(C(=O)O)[nH]c3ccccc23)cc1	none (no result: H9c2 TAG inh)
CCOc1ncccc1C(=O)Nc1ccc(Cl)cc1	AHR activator 117 | AHR act cf 122 | PXR act counter 19
O=C(O)c1ccc(N/N=C/C2=Cc3ccccc3OC2)cc1	AHR activator 122 | AHR act cf 83 | PXR act counter 18
Nc1nc(-c2ccccc2)nc(-c2ccccc2O)n1	AHR activator 84 | AHR act cf 107 | PXR act counter 13
CCCc1nn(C)c(C(=O)Nc2ccc(Cl)cc2)c1Cl	AHR activator 88 (no result: H9c2 TAG inh) | AHR act cf 126 | PXR act counter 24

Compound activity from PubChem.
